Only some compounds are listed: those with a hit (about 3.3% of all), similar ones and a draw of the others.
M18AAP inhibitor: PfM18AAP inhibitors, malaria aminopeptidase, primary screen, biochemical, QFRET, recombinant enzyme; inhibition, % at 7.35 µM; 1.2% of 290,000 active; AID 1822, 2009; H-Glu-NHMec fluorogenic cleavage; M18 aspartyl aminopeptidase (Plasmodium falciparum 3D7);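 active means inhibition above the campaign mean inhibition over all tested compounds plus 3 SD, cut at about 28% in these data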
Arrestin-AP2 inh: inhibitors of beta-arrestin/AP2 binding, primary screen, biochemical, GPCR trafficking, flow cytometry | beta-arrestin 1 C-terminal peptide binding to AP2 beta2-adaptin appendage (human) | FITC-arrestin peptide / GST-AP2 beads; AP2 beta2 appendage carries R879A mutation | inhibition, % at 10 µM | 0.31% of 340,000 active;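 active means inhibition above a set limit, near 3 SD of compounds lacking own fluorescence, cut at about 54% in these data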
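System: GST-AP2 R879A glutathione beads | Also added: FITC-arrestin peptide, 50 nM | Times: 12 min plus 1 h, RT | Signal: Bead flow cytometry, FITC channel | Buffer or medium: PBS with 0.05% Tween 20 and 0.1% BSA | Read-out basis: Percent drop in bead-associated FITC signal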
m5-HT2A agonist: mouse Htr2a agonists via beta-arrestin recruitment, primary screen, cell-based, luminescence | AID 624169, 2012 | activation, % at 7.6 µM | 0.66% of 360,000 active | CHO-K1 mHTR2A beta-arrestin complementation; percent of 30 µM serotonin response;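 active means activation above a run cutoff, the mean activation of all tested compounds plus 3 SD, cut at about 14% in these data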
Target sequence (P35363 whole entry, looked up): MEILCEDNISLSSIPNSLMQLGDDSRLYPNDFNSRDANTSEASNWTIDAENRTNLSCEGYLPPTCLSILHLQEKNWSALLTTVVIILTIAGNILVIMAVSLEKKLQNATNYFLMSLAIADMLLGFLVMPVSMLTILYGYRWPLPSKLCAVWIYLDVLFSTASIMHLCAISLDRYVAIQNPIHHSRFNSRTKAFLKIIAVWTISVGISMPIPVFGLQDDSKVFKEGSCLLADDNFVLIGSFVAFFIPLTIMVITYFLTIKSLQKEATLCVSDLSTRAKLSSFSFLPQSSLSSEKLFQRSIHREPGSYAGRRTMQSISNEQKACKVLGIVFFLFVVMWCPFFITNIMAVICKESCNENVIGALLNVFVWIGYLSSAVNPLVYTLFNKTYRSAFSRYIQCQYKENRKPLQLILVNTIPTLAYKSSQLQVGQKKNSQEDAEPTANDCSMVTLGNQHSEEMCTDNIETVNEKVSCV
NRP1-CendR mod: modulators of CendR peptide binding to NRP-1, primary screen, biochemical, fluorescence polarization, uHTS. Neuropilin-1 (Homo sapiens), O14786. FAM-RPARPAR peptide binding to NRP-1. inhibition, % at 25 µM. 0.85% of 360,000 active. AID 602438, 2012;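 active means inhibition or corrected inhibition above about 18%, plus a signal ratio from 0.5 to 1.5, limit read from the data, passing the limit was not always enough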
HGIII-sPLA2 inh: human group III sPLA2 inhibitors, primary screen, biochemical, QFRET, BODIPY PC-A2 liposome substrate | 0.56% of 370,000 active | AID 743126, 2013 | QFRET BODIPY PC-A2 liposome hydrolysis, fluorescence | inhibition, % at 12.2 µM | Group 3 secretory phospholipase A2 (Homo sapiens), Q9NZ20;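 active means inhibition above mean plus 3 SD of compounds lying within the high and low control bounds, cut at about 19% in these data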
Hep lipid drop: inhibitors of hepatocyte lipid droplet formation, primary screen, imaging, high-throughput imaging, BODIPY stain | inhibition, % at 6.5 µM | AML12 mouse hepatocytes, oleate lipid droplets | AID 1656, 2009 | 0.4% of 240,000 active;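 active means lipid droplet intensity inhibited by at least 50%, with more than 500 cells counted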
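Material – mouse AML12 hepatocyte cell line, fixed after treatment · Compound dosing – one dose, 6.5 µM compound · Times – compound with oleate, overnight · Measured by – Image-based BODIPY and DAPI two-channel analysis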
Large screens that a line does not name were inactive.

COc1ccc(OC)c(/C=C/C(=O)OCC(=O)NCc2ccccc2)c1	NRP1-CendR mod 32 (no result: M18AAP inhibitor, Hep lipid drop)
CC(C)(C)C(=O)Nc1sc2c(c1C#N)CCN(Cc1ccccc1)C2	M18AAP inhibitor 29
COC/C=C/C1=CC2=CC(=O)C(C)(OC(=O)c3cnc4ccccc4n3)C(=O)C2=CN1CCOC (stereo not drawn)	NRP1-CendR mod 32.1 (no result: M18AAP inhibitor, Hep lipid drop)
COc1cc2c(cc1OC)C(c1ccc3c(c1)Cc1ccccc1-3)OC(=O)C2 (stereo not drawn)	none (no result: M18AAP inhibitor, Arrestin-AP2 inh, Hep lipid drop)
Cc1ccc(S(=O)(=O)N2CCC(=O)N(C(COCc3cccc(C(F)(F)F)c3)C(C)C)CC2)cc1 (stereo not drawn)	NRP1-CendR mod 23 (no result: HGIII-sPLA2 inh)
COc1ccc(-c2noc(C(=O)NCc3ccc(F)cc3)n2)cc1OC	NRP1-CendR mod 37
COC/C=C/C1=CC2=CC(=O)C(C)(OC(=O)c3cnc4ccccc4n3)C(=O)C2=CN1Cc1ccco1 (stereo not drawn)	NRP1-CendR mod 29.6 (no result: M18AAP inhibitor, Hep lipid drop)
COc1ccccc1Nc1nc(Cl)nc(Nc2ccccc2OC)n1	NRP1-CendR mod 26
c1ccc(C[n+]2csc3ccccc32)cc1	M18AAP inhibitor 30 (no result: Hep lipid drop)
COc1cccc2[nH]c3ccccc3c(=O)c12	none (no result: HGIII-sPLA2 inh)
CCCCCC1=C(C(=O)OC)C(C(=O)OCC)N(S(=O)(=O)C(F)(F)F)c2ccccc21 (stereo not drawn)	none (no result: M18AAP inhibitor, Hep lipid drop)
COc1ccc(N2C(=NC(=O)C(C)Oc3ccccc3)SC3CS(=O)(=O)CC32)cc1 (stereo not drawn)	NRP1-CendR mod 28
Cc1ccc2nc(/C(C#N)=C/c3ccccc3C(=O)O)[nH]c2c1	none
CN(C)S(=O)(=O)n1cc(/C=C(\NC(=O)c2ccccc2Cl)C(=O)N2CCCC2)c2ccccc21	none
O=C(COC(=O)/C=C/c1ccccc1[N+](=O)[O-])NNC(=O)c1ccc(F)cc1	none (no result: M18AAP inhibitor, Hep lipid drop)
CCN1C(=O)/C(=C/N2CCc3ccccc32)SC1=S	Arrestin-AP2 inh 70.2 (no result: HGIII-sPLA2 inh)
CCC(=O)Nc1cccc(C(=O)/C=C/c2cccs2)c1	NRP1-CendR mod 27
Cc1ccc(S(=O)(=O)N2CCN(C(=O)CSc3ccc(Cl)cc3)CC2)cc1	none
O=C(CCN1CCN(c2ccccc2)CC1)NNC(=O)Cc1ccccc1Cl	NRP1-CendR mod 37.2 (no result: M18AAP inhibitor, Hep lipid drop)
Cc1ccc(S(=O)(=O)N2CCC(=O)N(C(COCc3cccc(Cl)c3)C(C)C)CC2)cc1 (stereo not drawn)	none
CC(=O)NC1CCCCN(C)C1=O (stereo not drawn)	none (no result: M18AAP inhibitor, Arrestin-AP2 inh, m5-HT2A agonist, NRP1-CendR mod, Hep lipid drop)
Brc1cc2ccccc2[n+](Cc2ccccc2)c1	none (no result: M18AAP inhibitor, Hep lipid drop)
CC(C)(C)NC(=O)C12CC3CC(CC(Cl)(C3)C1)C2	NRP1-CendR mod 22.3
Cn1c(=O)[nH]c(=O)c2c1nc(N1CCOCC1)n2CCCSc1ncccn1	NRP1-CendR mod 22 (no result: Hep lipid drop)
COc1cc(C(=O)Oc2cccc(C(=S)N3CCOCC3)c2)cc(OC)c1OC	none
Cc1cccn2c(=O)c3cc(C(=O)NCc4ccco4)c(=N)n(CCOCCO)c3nc12	M18AAP inhibitor 29 (no result: HGIII-sPLA2 inh, Hep lipid drop)
CC(=O)C[C@H](O)CC(=O)[C@H]1OC(=O)[C@H](C)C/C=C\Cc2ccccc21	NRP1-CendR mod 24.6 (no result: M18AAP inhibitor, Hep lipid drop)
CCOC(=O)COc1ccc2ccccc2c1/C=C/[N+](=O)[O-]	M18AAP inhibitor 37
O=C(O)C(Cc1ccc(O)cc1)N1C(=O)C2CCCCC2C1=O (stereo not drawn)	none
Cc1ccc(-c2c3c([nH]c(=S)c2C#N)CCCC3)o1	M18AAP inhibitor 31 (no result: Hep lipid drop)
CCOC(=O)N1CCN(C(=O)C[C@H]2C[C@@]3(C(=O)OC)C(=C[C@H](COCc4ccccc4)O[C@@H]3C)N(Cc3ccc4c(c3)OCO4)C2=O)CC1	none (no result: M18AAP inhibitor, Arrestin-AP2 inh, m5-HT2A agonist, NRP1-CendR mod, Hep lipid drop)
CCOc1cc(C(=S)N2CCOCC2)ccc1OS(=O)(=O)c1ccc(OC)cc1	NRP1-CendR mod 30
